According to publication PMC8542566 (Cell chemical biology, 2021):

What was measured:
[1] = tested on: TgPPT1; test: Inhibition of recombinant TgPPT1, turnover of 4MU-octanoate; assay type: biochemical, Toxoplasma gondii; settings: recombinant enzyme, 4MU-octanoate substrate; result in words
In short: (§1)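 Purified full-length N-terminal His6 enzyme from E. coli, 50 nM final, with 10 μM test compound in 20 mM HEPES, 150 mM NaCl, 10 mM CHAPS, pH 7.4, at 37°C. 4MU-octanoate hydrolysis followed by fluorescence. Initial rates taken from a linear fit, in triplicate, normalized to DMSO control and expressed as percent inhibition.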

[2] = tested on: TgASH2; test: Inhibition of recombinant TgASH2, turnover of 4MU-octanoate; assay type: biochemical, Toxoplasma gondii; settings: recombinant enzyme, 4MU-octanoate substrate; result in words
In short: as §1

[3] = tested on: TgASH4; test: Gel-based competitive FP-TAMRA labeling of recombinant TgASH4; assay type: binding, Toxoplasma gondii; settings: recombinant enzyme, gel-based FP-TAMRA competition; result in words
In short: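 Full-length N-terminal His6 enzyme, expressed in E. coli BL21-CodonPlus(DE3)-RIL (0.5 mM IPTG, 16 h, 19°C) and purified. 300 ng enzyme pre-incubated with DMSO or test compound (10 μM) for 30 min on ice, then labeled with FP-TAMRA for 30 min at 37°C. Quenched in reducing SDS buffer, resolved by SDS-PAGE, fluorescence-scanned (532 nm laser, 610 nm filter). Residual labeling expressed as percent inhibition versus DMSO.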

[4] = tested on: TgASH3; test: Inhibition of recombinant TgASH3, turnover of 4MU-octanoate; assay type: biochemical, Toxoplasma gondii; settings: recombinant enzyme, 4MU-octanoate substrate; result in words
In short: as §1

[5] = tested on: T. gondii tachyzoites in HFFs; test: Rosette formation assay; assay type: cell-based, Toxoplasma gondii; settings: 10 μM dose, wild-type parasites in HFFs, 24 h
In short: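 Freshly egressed wild-type tachyzoites pre-treated with DMSO or 10 μM test compound were grown 24 h on confluent HFF coverslips (DMEM, 10% serum complex, 37°C, 5% CO2). Cells were PFA-fixed, Triton-permeabilized, BSA-blocked, stained with anti-Toxo-FITC (1:1000, overnight, 4°C), DAPI-mounted and imaged by confocal microscopy.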

Row | Compound | inhibitory activity against recombinant TgPPT1 [1] | inhibition of TgASH2 [2] | inhibition of TgASH4 [3] | inhibition of TgASH3 [4] | rosette formation inside the host cell [5]
1 | O=C(O)c1cccc(NC(=S)Nc2ccc3c(Cl)c(OCCBr)oc(=O)c3c2)c1 [JCP342] | significant inhibitory activity | – | – | – | –
2 | O=c1oc(OCCBr)c(Cl)c2ccc(NC(=S)Nc3ccccc3)cc12 [JCP343] | virtually no activity | potent inhibitors | potent inhibitors | potent inhibitors | –
3 | CCCCCCCCCCC[C@@H](C[C@@H]1OC(=O)[C@H]1CCCCCC)OC(=O)[C@H](CC(C)C)NC=O [Orlistat] | – | – | – | – | disordered rosettes
